Results of several laboratories.
Cell line: MCF7
Effect on: cell growth or viability

C[C@@H](NC(=O)[C@H](CCCCNC(=O)C(F)(F)F)NS(C)(=O)=O)C(=O)N[C@@H](CCCNC(=N)N)C(N)=O
EC50 (MTT; 72 h): 47.6 to 62.8 µM

COc1cccc(-c2nc3ccccc3[nH]2)c1
IC50 (MTT; 48 h): 51.4 µM

COc1ccc(C(=O)/C=C/c2cccc(Cl)c2Cl)cc1S(N)(=O)=O
inhibition (SRB; 10 µM): 140%

Cc1ccc2nc(-c3ccc(Cl)cc3)n(Cc3ccccc3Cl)c2c1
IC50 (MTT): 59.8 µM

COc1cc(CNC(=O)CCCC/C=C/C(C)C)ccc1O
inhibition (SRB; 10 µM): 24%

COc1ccc(-c2c(Cc3ccccc3)[nH]c(=NC(=O)c3ccccc3F)n2C)cc1
EC50: 1.4 µM

COc1ccc(C(=O)/C=C/c2cc3c(cc2Br)OCO3)cc1S(N)(=O)=O
inhibition (SRB; 10 µM): 102%

C=CCn1c(-c2ccc([N+](=O)[O-])cc2)nc2ccccc21
IC50 (MTT): 34.1 µM

COc1ccccc1/C=C/C(=O)c1ccc(OC)c(S(N)(=O)=O)c1
GI50 (SRB; 48 h): 2.7 µM

CCCCCCCCCCCCNC(=S)NCCCC[C@H](NS(C)(=O)=O)C(=O)N[C@H](C)C(=O)N[C@@H](CCCNC(=N)N)C(=O)N1CCOCC1
EC50 (MTT; 72 h): 64.7 to 93.7 µM

COc1ccc(C(=O)/C=C/c2ccc3c(c2)OCCO3)cc1S(N)(=O)=O
inhibition (SRB; 10 µM): 77%

COc1cc(C(CC(=O)c2ccc(Br)cc2)NCCc2ccc(O)c(O)c2)ccc1O (stereo not shown)
TGI (MTT): 0.4 µM

CCCCCCCC(=O)NCC(=O)OC
inhibition (MTT; 10 µM, 48 h): 45%

CSc1ccc(-c2nc3ccc(C)cc3n2Cc2ccccc2)cc1
IC50 (MTT): 29 µM

COc1cccc2c1C(=O)c1c(O)c3c(c(O)c1C2=O)C[C@@](O)(C(=O)CO)C[C@@H]3O[C@H]1C[C@H](N)[C@H](O)[C@H](C)O1
IC50 (MTT; 48 h): 0.06 µM

COc1ccc(C(=O)/C=C/c2ccc(Cl)c(Cl)c2)cc1S(N)(=O)=O
inhibition (SRB; 10 µM): 149%

C[C@]12CC[C@@H]3c4ccc(O)cc4CC[C@H]3[C@@H]1CC[C@@H]2O
EC50 (ATP luminescence; 72 h): 22.5 µM

COc1cc(C(CC(=O)c2ccc(C(C)(C)C)cc2)NCCc2ccc(O)c(O)c2)ccc1O (stereo not shown)
TGI (MTT): 4.24 µM

COc1ccc(C(=O)/C=C/c2ccc3c(c2)OC(F)(F)O3)cc1S(N)(=O)=O
inhibition (SRB; 10 µM): 7%

Cc1ccc2nc(-c3ccncc3)[nH]c2c1
IC50 (MTT; 48 h): 54.6 µM

COc1ccc(C(=O)/C=C/c2ccccc2Br)cc1S(N)(=O)=O
inhibition (SRB; 10 µM): 171%

CCCCCCCCCCCCNC(=S)NCCCC[C@H](NC(=O)OCc1ccccc1)C(=O)N[C@@H](C)C(=O)N[C@@H](CCCNC(=N)N)C(N)=O
EC50 (MTT; 72 h): 64.7 to 76.6 µM

Cc1ccc2nc(-c3ccco3)[nH]c2c1
IC50 (MTT; 48 h): > 100 µM

COc1cc(C(CC(N)=O)NCCc2ccc(O)c(O)c2)ccc1O (stereo not shown)
TGI (MTT): 52 µM

CCOc1cc(-c2nc3ccccc3[nH]2)ccc1O
IC50 (MTT; 48 h): 59.2 µM

COc1ccc(C(=O)/C=C/c2cccc(Br)c2)cc1S(N)(=O)=O
inhibition (SRB; 10 µM): 177%

COc1cc(C(CC(=O)c2ccc(Cl)cc2)NCCc2ccc(O)c(O)c2)ccc1O (stereo not shown)
TGI (MTT): 3.05 µM

Cc1ccc2nc(-c3ccc([N+](=O)[O-])cc3)n(Cc3ccc(Cl)cc3)c2c1
IC50 (MTT): 6.24 µM
